Data set [1] deals with T1, AChE (Homo sapiens, UniProt P22303). The data set can be described thus: biochemical.
The target of data set [2] is T2, BChE (Homo sapiens, UniProt P06276). Briefly: biochemical. It counts as biochemical. The following applies: for fold better BChE inhibitory activity in comparison with positive control: vs donepezil (positive control).
For another data set, the system named is GSK-3β mRNA. Briefly: GSK-3β mRNA level by quantitative PCR in SH-SY5Y. Format: cell-based.
Data set [3] can be described thus: Toxicity assay on SH-SY5Y. Format: cell-based. The following applies: human, SH-SY5Y neuroblastoma cells. A digest of the protocol:
(§1)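 SH-SY5Y cells were cultured in DMEM/F12 with 15% fetal bovine serum, 100 units/mL penicillin and 100 μg/mL streptomycin. Viability was read by MTT after 72 h exposure to test compound. Results are mean ± SEM of five independent experiments, each in triplicate; p < 0.05 was taken as significant.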

Data set [4] deals with SH-SY5Y neuroblastoma cell line. Briefly: Toxicity assay on SH-SY5Y. Particulars: concentrations below 50 μM; 72 h; MTT. It counts as cell-based. A digest of the protocol:
as §1

In another data set the test system is GSK-3α mRNA. Briefly: GSK-3α mRNA level by quantitative PCR in SH-SY5Y. Format: cell-based. The following applies: 25 μM. A digest of the protocol: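 Cells were exposed to test compound at 25 μM. Total RNA was extracted with RNX-plus reagent following the manufacturer's protocol, and transcript levels were then quantified by real-time PCR.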
For data set [5], the target named is T2, BChE. Briefly: Enzyme kinetic study. It counts as biochemical. A digest of the protocol:
(§2)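 Inhibition type and Km taken from Lineweaver–Burk double-reciprocal plots. Ki derived from secondary plots of line slope versus inhibitor concentration and of 1/Vmax versus inhibitor concentration. Cholinesterase activity was measured by a modified Ellman method.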

Data set [6] deals with T1, AChE. The data set can be described thus: Enzyme kinetic study. Format: biochemical. The method, boiled down:
as §2

“Also recorded” adds a separate entry of the source.

T1 sequence (P22303 32-614): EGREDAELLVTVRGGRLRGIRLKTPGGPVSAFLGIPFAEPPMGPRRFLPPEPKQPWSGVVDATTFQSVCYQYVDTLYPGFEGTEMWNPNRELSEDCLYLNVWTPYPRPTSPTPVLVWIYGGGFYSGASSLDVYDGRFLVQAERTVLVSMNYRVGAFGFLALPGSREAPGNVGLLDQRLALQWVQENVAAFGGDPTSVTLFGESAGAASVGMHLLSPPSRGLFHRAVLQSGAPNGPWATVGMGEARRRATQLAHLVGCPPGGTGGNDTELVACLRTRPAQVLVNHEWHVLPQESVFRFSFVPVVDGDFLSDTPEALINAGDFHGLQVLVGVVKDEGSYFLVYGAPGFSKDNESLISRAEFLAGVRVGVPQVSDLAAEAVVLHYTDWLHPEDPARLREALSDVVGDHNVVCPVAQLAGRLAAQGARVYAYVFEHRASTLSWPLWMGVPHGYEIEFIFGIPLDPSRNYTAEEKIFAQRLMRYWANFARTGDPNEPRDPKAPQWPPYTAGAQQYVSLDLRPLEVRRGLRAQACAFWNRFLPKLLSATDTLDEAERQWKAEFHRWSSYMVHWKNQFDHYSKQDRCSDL
T2 sequence (P06276 29-602, species assumed): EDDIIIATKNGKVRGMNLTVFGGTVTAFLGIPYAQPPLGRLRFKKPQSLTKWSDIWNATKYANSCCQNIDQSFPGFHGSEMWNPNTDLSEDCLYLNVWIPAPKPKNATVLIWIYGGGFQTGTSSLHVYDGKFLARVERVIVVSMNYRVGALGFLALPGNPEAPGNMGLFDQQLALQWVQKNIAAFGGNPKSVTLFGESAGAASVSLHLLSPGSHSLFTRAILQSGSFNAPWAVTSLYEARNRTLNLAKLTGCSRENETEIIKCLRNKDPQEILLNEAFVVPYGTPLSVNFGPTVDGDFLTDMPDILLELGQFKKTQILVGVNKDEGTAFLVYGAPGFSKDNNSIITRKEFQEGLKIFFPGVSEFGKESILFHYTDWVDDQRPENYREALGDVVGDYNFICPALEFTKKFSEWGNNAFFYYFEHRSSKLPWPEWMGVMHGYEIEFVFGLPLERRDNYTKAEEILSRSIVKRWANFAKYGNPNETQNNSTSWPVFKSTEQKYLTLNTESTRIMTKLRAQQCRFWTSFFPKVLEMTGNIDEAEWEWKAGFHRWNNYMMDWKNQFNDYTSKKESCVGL

What is called IC50 is the concentration at which inhibition is half-maximal. High values mean a need for much substance, low ones inhibition by little substance. At AChE [1], `O=C(NCc1ccc[n+](Cc2ccccc2)c1)c1ccc(CN2C(=O)c3ccccc3C2=O)cc1.[Br-]` [Compound 7a] returned an IC50 of 9710 ± 830 nM. On BChE [2], half-maximal inhibition (IC50) was put at 320 ± 60 nM and the “fold better BChE inhibitory activity in comparison with positive control” value was “around 33 fold”.

`O=C(NCc1ccc[n+](Cc2ccccc2F)c1)c1ccc(CN2C(=O)c3ccccc3C2=O)cc1` [Compound 7b]: the figures for the IC50 against AChE [1] and on BChE [2] were 1190 ± 450 nM and 310 ± 20 nM, respectively.

The viability is the share of living cells, or the viability signal relative to a control. High values mean less harm to the cells, low ones more harm to the cells. The Ki is the dissociation constant of the complex between target and ligand, obtained from inhibition or displacement. Read a low Ki as a stronger hold on the target. On to `O=C(NCc1ccc[n+](Cc2cccc(F)c2)c1)c1ccc(CN2C(=O)c3ccccc3C2=O)cc1.[Cl-]` [Compound 7c], for which the “reduction of GSK-3β mRNA level” value with GSK-3β mRNA (25 μM) was found to be 25%. Moreover, in the data set on GSK-3β mRNA (25 μM, relative to control group), the “mRNA level of GSK-3β” value was around 75%. The “effect on mRNA level of GSK-3β (in words)” value in the data set with GSK-3β mRNA (SH-SY5Y, compared to control group) was “decreased; also recorded: could reduce the mRNA level of GSK-3β”. For the same molecule, the IC50 against AChE [1] stood at 3980 ± 210 nM. Moreover, at BChE [2], inhibition was half-maximal at 80 ± 10 nM (IC50) and the “fold better BChE inhibitory activity in comparison with positive control” value came to 132 fold. In addition, the viability at 72 h, 50 µM in data set [3] was around 80%. Besides, the “toxicity on SH-SY5Y at fewer concentrations” value in data set [4] is recorded as “did not exhibit any toxicity”. In addition, the “effect on the mRNA level of GSK3α” value with GSK-3α mRNA is “no noticeable effect”. Also, the Ki at BChE [5] turned out to be 130 nM. For the same molecule, on BChE [5] (Lineweaver-Burk plot, BChE), the inhibition mode result is recorded as “mixed-type inhibition mode; also recorded: mixed inhibitor”.

`O=C(NCc1ccc[n+](Cc2ccc(F)cc2)c1)c1ccc(CN2C(=O)c3ccccc3C2=O)cc1` [Compound 7d]: the IC50 on AChE [1] is 11100 ± 1290 nM; at BChE [2] it was 330 ± 10 nM.

Turning to `O=C(NCc1ccc[n+](Cc2cccc(Cl)c2)c1)c1ccc(CN2C(=O)c3ccccc3C2=O)cc1` [Compound 7f], the IC50 was 2660 ± 880 nM against AChE [1] and 560 ± 190 nM against BChE [2].

On to `O=C(NCc1ccc[n+](Cc2cccc(Br)c2)c1)c1ccc(CN2C(=O)c3ccccc3C2=O)cc1` [Compound 7i], for which the IC50 was found to be 2100 ± 490 nM against AChE [1] and 150 ± 10 nM against BChE [2].

The molecule `O=C(NCc1ccc[n+](Cc2ccc(Br)cc2)c1)c1ccc(CN2C(=O)c3ccccc3C2=O)cc1.[Br-]` [Compound 7j] yielded an IC50 against AChE [1] of 260 ± 70 nM. Also, the Ki on AChE [6] was determined as 940 nM. The “secondary inhibition constant (Kis)” value at AChE [6] (1/Vmax vs inhibitor concentration, AChE) amounted to 4.29 µM. The inhibition mode result against AChE [6] (Lineweaver-Burk plot, AChE) is recorded as “mixed mode of inhibition; also recorded: mixed-type inhibition pattern”.

For the molecule `O=C(NCc1ccc[n+](Cc2ccc([N+](=O)[O-])cc2)c1)c1ccc(CN2C(=O)c3ccccc3C2=O)cc1` [Compound 7l], the values for the IC50 against AChE [1] and at BChE [2] were 5060 ± 2400 nM and 20400 ± 2550 nM, respectively.

With `CCCCC[n+]1cccc(CNC(=O)c2ccc(CN3C(=O)c4ccccc4C3=O)cc2)c1` [Compound 7p], the results for the half-maximal inhibitory concentration (IC50) at AChE [1] and against BChE [2] were 6290 ± 760 nM and 18600 ± 1210 nM, respectively.

By inhibition is commonly meant the share of the control response that was lost under treatment. In the case of `CC[n+]1cccc(CNC(=O)c2ccc(CN3C(=O)c4ccccc4C3=O)cc2)c1` [Compound 7q], the inhibition at 50 µM at AChE [1] (read-out: AChE % inhibition at 50 μM) is 33.6 ± 2.9%. Inhibition at BChE [2] was half-maximal at 490 ± 40 nM (IC50).

Values taken from publication PMC11635510 (ACS Omega, 2024).
